Tests used:
[1] = Inhibition of HCV NS4A-tethered single chain NS3 serine protease by spectrophotometric assay; parameters: species or system Hepacivirus hominis
Summary of the method: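 Continuous assay with NS4A-tethered single-chain NS3 serine protease; potency given as Ki*.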

Hepatitis C virus = assay: Antiviral activity against Hepatitis C virus genotype 1 infected in human hepatocytes by replicon assay; format: functional, Hepacivirus hominis; details: genotype 1, Hepatocyte
Summary of the method: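 HCV genotype 1 replicon cell assay; EC90 reported, within 3-fold at 95% confidence for a single assay and within 2-fold for multiple assays.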

[2] = Cytotoxicity against human hepatocytes assessed as effect on GAPDH RNA level […]; format: cell-based, Hepatocyte
Summary of the method: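 Counter-screen for cellular toxicity measuring GAPDH; CC50 reported.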

[3] = AUC (0 to 6 hrs) in rat at 10 mg/kg, po; format: ADME, organism-based; parameters: time < 6 hr, dose 10 mg/kg, route oral; details: plasma
[4] = Drug level in rat liver at 10 mg/kg, po after 6 hrs; format: ADME, organism-based; parameters: dose 10 mg/kg, route oral; details: read-out: Drug uptake
Summary of the method: (§1)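 Rapid rat oral screen, 2 animals, PO vehicle 40% HPBCD; compound concentration measured in liver at 6 h, or at 8 h where footnoted; plasma AUC taken over 0-6 h.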

[5] = AUC in rat at 10 mg/kg, po; format: ADME, organism-based; parameters: dose 10 mg/kg, route oral; details: plasma
Summary of the method: (§2)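 Rats dosed PO and IV at 10 mpk, 3 animals per route; IV given in 40% HPBCD, PO in 0.4% MC.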

[6] = AUC in rat at 10 mg/kg, iv; format: ADME, organism-based; parameters: dose 10 mg/kg, route intravenous; details: plasma
[7] = Half life in rat at 10 mg/kg, iv; format: ADME, organism-based; parameters: dose 10 mg/kg, route intravenous; details: in vivo; summary of the method: as §2
[8] = Clearance in rat at 10 mg/kg, po and at 10 mg/kg, iv; format: ADME, organism-based; details: in vivo; summary of the method: as §2
[9] = Volume of distribution at steady state in rat at 10 mg/kg, po and at 10 mg/kg, iv; format: ADME, organism-based; details: in vivo, read-out: Vdss; summary of the method: as §2
[10] = Oral bioavailability in rat at 10 mg/kg; format: ADME, organism-based; details: in vivo; summary of the method: as §2
[11] = AUC in cynomolgus monkey at 3 mg/kg, po; format: ADME, organism-based, Macaca fascicularis; parameters: dose 3 mg/kg, route oral; details: plasma
Summary of the method: (§3)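 Cynomolgus monkey dosed PO and IV at 3 mpk, 3 animals per route; IV vehicle 20% HPBCD, PO vehicle 0.4% MC. AUC in µM·h, t1/2 in h, clearance mL/min/kg, Vd(ss) L/kg, F in %.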

[12] = AUC in cynomolgus monkey at 3 mg/kg, iv; format: ADME, organism-based, Macaca fascicularis; parameters: dose 3 mg/kg, route intravenous; details: plasma; summary of the method: as §3
[13] = Half life in cynomolgus monkey at 3 mg/kg, iv; format: ADME, organism-based, Macaca fascicularis; parameters: dose 3 mg/kg, route intravenous; details: in vivo; summary of the method: as §3
[14] = Clearance in cynomolgus monkey at 3 mg/kg, po and at 3 mg/kg, iv; format: ADME, organism-based, Macaca fascicularis; details: in vivo; summary of the method: as §3
[15] = Volume of distribution at steady state in cynomolgus monkey at 3 mg/kg, po and at 3 mg/kg, iv; format: ADME, organism-based, Macaca fascicularis; details: in vivo, read-out: Vdss; summary of the method: as §3
[16] = Oral bioavailability in cynomolgus monkey at 3 mg/kg; format: ADME, organism-based, Macaca fascicularis; details: in vivo; summary of the method: as §3
[17] = Metabolic stability in cynomolgus monkey urine assessed as recovery of radioactivity at 2 mg/kg, po after 24 hrs; format: ADME, organism-based, Macaca fascicularis; parameters: dose 2 mg/kg, route oral; details: in vivo
Summary of the method: (§4)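 Two cynomolgus monkeys given the 14C-labelled ketoamide orally at 2 mg/kg; radioactivity collected in bile and urine over 0-24 h and expressed as % of oral dose; plasma also sampled.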

[18] = Metabolic stability in cynomolgus monkey bile assessed as recovery of radioactivity at 2 mg/kg, po after 24 hrs; format: ADME, organism-based, Macaca fascicularis; parameters: dose 2 mg/kg, route oral; details: in vivo; summary of the method: as §4
[19] = Drug level in rat liver at 10 mg/kg, po after 8 hrs; format: ADME, organism-based; parameters: dose 10 mg/kg, route oral; details: read-out: Drug uptake; summary of the method: as §1

Row | Compound | Ki [1] [nM] | AUC(0-t) at 6 h [3] [µM·h] | concentration at 6 h [4] [nM] | EC90 (Hepatitis C virus) [nM] | CC50 [2] [nM] | other results
1 | CC(C)[C@H](NC(=O)N[C@H](C(=O)N1C[C@H]2[C@@H]([C@H]1C(=O)NC(CC1CC1)C(=O)C(N)=O)C2(C)C)C(C)(C)C)C(=O)C1CC1 (mixture of isomers) | 7 | 0.12 |  | 100 | > 5000 | 
2 | CC(C)[C@H](NC(=O)N[C@H](C(=O)N1C[C@H]2[C@@H]([C@H]1C(=O)NC(CC1CC1)C(=O)C(N)=O)C2(C)C)C(C)(C)C)C(=O)c1nccs1 (mixture of isomers) | 9 | 0.15 |  | 90 | > 5000 | 
3 | CC(C)[C@H](NC(=O)N[C@H](C(=O)N1C[C@H]2[C@@H]([C@H]1C(=O)NC(CC1CC1)C(=O)C(N)=O)C2(C)C)C(C)(C)C)C(=O)c1ccccn1 (mixture of isomers) | 8 | 0.42 |  | 200 | > 5000 | 
4 | CC(C)(C)[C@H](NC(=O)N[C@H](C(=O)c1ccccn1)C1CCCCC1)C(=O)N1C[C@H]2[C@@H]([C@H]1C(=O)NC(CC1CC1)C(=O)C(N)=O)C2(C)C (mixture of isomers) | 7 | 1.4 | 800 | 90 | > 5000 | 
5 | CC(C)(C)[C@H](NC(=O)NC1(C(=O)OCc2ccsc2)CCCCC1)C(=O)N1C[C@H]2[C@@H]([C@H]1C(=O)NC(CC1CC1)C(=O)C(N)=O)C2(C)C (mixture of isomers) | 31 |  |  | 20 | > 5000 | 
6 | CC(C)[C@H](NC(=O)N[C@H](C(=O)N1C[C@H]2[C@@H]([C@H]1C(=O)NC(CC1CC1)C(=O)C(N)=O)C2(C)C)C(C)(C)C)C(=O)c1ccccc1 (mixture of isomers) | 5 |  |  | 80 | > 5000 | AUC [5]: 0.26 µM·h
7 | CC(C)(C)[C@H](NC(=O)NC1(C(=O)OCc2ccccc2)CCCCC1)C(=O)N1C[C@H]2[C@@H]([C@H]1C(=O)NC(CC1CC1)C(=O)C(N)=O)C2(C)C (mixture of isomers) | 49 |  |  | 20 | > 5000 | AUC [6]: 9.3 µM·h; half-life [7]: 2.9 h; clearance [8]: 28 mL/min/kg; Vd [9]: 3.5 L/kg; bioavailability [10]: 0%; AUC [11]: 0.05 µM·h; AUC [12]: 3.4 µM·h; half-life [13]: 3.1 h; clearance [14]: 43 mL/min/kg; Vd [15]: 1.7 L/kg; bioavailability [16]: 3%; Stability [17]: 0.8%; Stability [18]: 4.3%
8 | C#CCCC(NC(=O)[C@@H]1[C@@H]2[C@H](CN1C(=O)[C@@H](NC(=O)N[C@H](C(=O)C1CC1)C(C)C)C(C)(C)C)C2(C)C)C(=O)C(=O)NC1CC1 (mixture of isomers) | 8 | 4.8 | 900 | 70 | > 5000 | 
9 | CC1(NC(=O)N[C@H](C(=O)N2C[C@H]3[C@@H]([C@H]2C(=O)NC(CC2CC2)C(=O)C(N)=O)C3(C)C)C(C)(C)C)CCCCC1 (mixture of isomers) | 9 |  |  | 200 | > 5000 | 
10 | CC(C)(C)NC(=O)N[C@H](C(=O)N1C[C@H]2[C@@H]([C@H]1C(=O)NC(CC1CCC1)C(=O)C(N)=O)C2(C)C)C(C)(C)C (stereo partly specified) [BOCEPREVIR] | 14 | 0.14 |  | 350 | > 5000 | concentration at 8 h [19]: 300 nM

Continued, in another order:

Row | Ki [1] [nM] | AUC(0-t) at 6 h [3] [µM·h] | concentration at 6 h [4] [nM] | Compound | EC90 (Hepatitis C virus) [nM] | CC50 [2] [nM] | other results
11 | 4 | 11 | 2900 | C#CCCC(NC(=O)[C@@H]1[C@@H]2[C@H](CN1C(=O)[C@@H](NC(=O)N[C@H](C(=O)C1CC1)C1CCCCC1)C(C)(C)C)C2(C)C)C(=O)C(=O)NC1CC1 (mixture of isomers) | 55 | > 5000 | 
12 | 9 | 24 | 8500 | C#CCCC(NC(=O)[C@@H]1[C@@H]2[C@H](CN1C(=O)[C@@H](NC(=O)N[C@H](C(=O)C1CC1)C1CCCCC1)C(C)(C)C)C2(C)C)C(=O)C(=O)NCC=C (mixture of isomers) | 250 | > 5000 | 
13 | 10 | 55 |  | C=CCNC(=O)C(=O)C(CCC)NC(=O)[C@@H]1[C@@H]2[C@H](CN1C(=O)[C@@H](NC(=O)N[C@H](C(=O)C1CC1)C1CCCCC1)C(C)(C)C)C2(C)C (mixture of isomers) | 500 | > 5000 | 
14 | 25 | 26 |  | C=CCNC(=O)C(=O)C(CCC)NC(=O)[C@@H]1[C@@H]2[C@H](CN1C(=O)[C@@H](NC(=O)N[C@H](C(=O)C1CC1)C(C)C)C(C)(C)C)C2(C)C (mixture of isomers) | 600 | > 5000 | 
15 | 8 | 1.4 | 2700 | CC(C)(C)[C@H](NC(=O)N[C@H](C(=O)C1CC1)C1CCCCC1)C(=O)N1C[C@H]2[C@@H]([C@H]1C(=O)NC(CC1CC1)C(=O)C(N)=O)C2(C)C (mixture of isomers) | 100 | > 5000 | 

— ChEMBL document CHEMBL1136954, “Toward the back-up of boceprevir (SCH 503034): discovery of new extended P4-capped ketoamide inhibitors of hepatitis C virus NS3 serine protease with improved potency and pharmacokinetic profiles” (J Med Chem, 2009)
